Assay results taken from PMC3741069 (Biochemistry, 2013).
Residue numbers refer to the chain shown, from its start.

What was measured:
nitrate reductase (NarB) [1] = molecular target: T1, nitrate reductase (NarB) (Synechococcus elongatus, UniProt P39458); assay: spectral perturbation titration; assay type: binding
T1 sequence (P39458 15-729): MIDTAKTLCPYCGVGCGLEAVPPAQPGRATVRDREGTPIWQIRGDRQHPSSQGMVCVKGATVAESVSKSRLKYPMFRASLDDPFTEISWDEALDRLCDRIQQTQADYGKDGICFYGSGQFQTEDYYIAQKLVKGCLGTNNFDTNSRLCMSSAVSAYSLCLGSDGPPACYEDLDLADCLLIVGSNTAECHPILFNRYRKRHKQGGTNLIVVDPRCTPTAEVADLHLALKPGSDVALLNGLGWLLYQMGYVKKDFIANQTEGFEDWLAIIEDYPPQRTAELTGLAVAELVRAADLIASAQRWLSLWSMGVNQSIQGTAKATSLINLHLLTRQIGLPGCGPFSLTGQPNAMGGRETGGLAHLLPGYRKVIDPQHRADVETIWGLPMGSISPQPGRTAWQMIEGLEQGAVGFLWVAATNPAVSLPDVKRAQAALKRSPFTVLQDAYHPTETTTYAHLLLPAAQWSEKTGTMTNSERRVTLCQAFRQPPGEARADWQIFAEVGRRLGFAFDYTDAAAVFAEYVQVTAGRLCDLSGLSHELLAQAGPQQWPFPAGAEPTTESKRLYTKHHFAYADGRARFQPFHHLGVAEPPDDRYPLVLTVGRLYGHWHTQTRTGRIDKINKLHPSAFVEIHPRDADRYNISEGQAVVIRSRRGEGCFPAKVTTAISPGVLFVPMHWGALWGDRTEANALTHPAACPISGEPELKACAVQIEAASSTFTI
Outline: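 Recombinant wild-type Synechococcus sp. PCC 7942 NarB had its first 14 residues deleted and a C-terminal His6 tag. It was expressed in E. coli DH5a with 100 μM molybdate and purified by Co affinity, DEAE and gel filtration. Oxidized enzyme was titrated with ferredoxin (read at 420 minus 600 nm) or nitrate (read at 400 minus 470 nm; change at saturating nitrate taken as 100% complex). Kd came from a single binding isotherm fit.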

nitrate reductase (NarB) [2] = molecular target: T2, nitrate reductase (NarB) (Synechococcus elongatus, UniProt P39458, R160Q); assay: spectral perturbation titration; assay type: binding
T2 sequence (P39458 15-729 R160Q): T1 sequence (P39458 15-729) with R146Q
Outline: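 Single-residue NarB variants were made by site-directed mutagenesis and expressed and purified as for wild type (His6, Co affinity, DEAE, gel filtration). Complex formation with ferredoxin or nitrate was followed by difference absorbance at variant-specific wavelength pairs chosen for signal:noise. The change at saturating nitrate was taken as 100% complex. Kd came from fitting perturbation magnitude against ligand concentration to a single binding isotherm.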

Question: Which Kd (nitrate reductase (NarB) [1]) does the source give for `O=[N+]([O-])O` [nitrate] here?
Answer: 1000 ± 300 nM

Question: What about the Kd (nitrate reductase (NarB) [2]) of the same compound?
Answer: 1500 ± 400 nM
